In brackets after ≈: the same amount, converted by molar mass.
Key:
[1] = Cytotoxicity against human HeLa cells assessed as alteration in cell morphology; assay type: cell-based
Summary of the method: (§1)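 Uninfected cell cultures tested in parallel with the CPE-reduction antiviral assay; cells grown to confluency, then serial compound dilutions added and incubated at 37 °C (3 days in the parallel antiviral set-up). Read-out is microscopic examination of morphology; value is the minimum cytotoxic concentration, the lowest causing a microscopically detectable alteration of normal cell morphology.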

[2] = Cytotoxicity against african green monkey Vero cells assessed as alteration in cell morphology; assay type: cell-based; details: chlorocebus sabaeus; summary of the method: as §1
[3] = system: Human alphaherpesvirus 1; test: Antiviral activity against HSV1 KOS infected in human HEL cells assessed as reduction in virus-induced cytopathogenicity after 3 days; assay type: functional, organism-based; details: Human alphaherpesvirus 1, KOS, 72 h
[4] = system: Candida albicans; test: Antimicrobial activity against Candida albicans after 48 hrs by tube dilution method; assay type: functional
Summary of the method: (§2)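 Tube dilution in DMSO (stock 100 mg/ml) with serial dilutions; incubation 37 °C for 48 h for C. albicans (other organisms' times truncated in text). MIC read as lowest concentration inhibiting visible growth. Norfloxacin (bacteria) and fluconazole (fungi) as reference drugs.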

[5] = Cytotoxicity against human HEL cells assessed as alteration in cell morphology; assay type: cell-based; summary of the method: as §1
[6] = system: Bacillus subtilis; test: Antimicrobial activity against Bacillus subtilis after 24 hrs by tube dilution method; assay type: functional; summary of the method: as §2
[7] = system: Human respirovirus 3; test: Antiviral activity against Parainfluenza-3 virus infected in african green monkey Vero cells assessed as reduction in virus-induced cytopathogenicity after 3 days; assay type: functional, organism-based; details: Human respirovirus 3, Vero, 72 h
[8] = system: Escherichia coli; test: Antimicrobial activity against Escherichia coli after 24 hrs by tube dilution method; assay type: functional; summary of the method: as §2
[9] = system: Sindbis virus; test: Antiviral activity against Sindbis virus infected in african green monkey Vero cells assessed as reduction in virus-induced cytopathogenicity after 3 days; assay type: functional, organism-based; details: 72 h
[10] = system: Respiratory syncytial virus; test: Antiviral activity against RSV infected in human HeLa cells assessed as reduction in virus-induced cytopathogenicity after 3 days; assay type: functional, organism-based; details: 72 h
[11] = system: Vesicular stomatitis virus; test: Antiviral activity against VSV infected in human HEL cells assessed as reduction in virus-induced cytopathogenicity after 3 days; assay type: functional, organism-based; details: 72 h
[12] = system: Human alphaherpesvirus 1; test: Antiviral activity against thymidine kinase-deficient acyclovir-resistant HSV1 KOS infected in human HEL cells assessed as reduction in virus-induced cytopathogenicity after 3 days; assay type: functional, organism-based; details: Human alphaherpesvirus 1, KOS, 72 h
[13] = system: Coxsackievirus B4; test: Antiviral activity against Coxsackievirus B4 infected in african green monkey Vero cells assessed as reduction in virus-induced cytopathogenicity after 3 days; assay type: functional, organism-based; details: Enterovirus B, 72 h
[14] = system: Aspergillus niger; test: Antimicrobial activity against Aspergillus niger after 7 days by tube dilution method; assay type: functional; details: 168 h; summary of the method: as §2
[15] = system: Vesicular stomatitis virus; test: Antiviral activity against VSV infected in human HeLa cells assessed as reduction in virus-induced cytopathogenicity after 3 days; assay type: functional, organism-based; details: 72 h
[16] = system: Punta Toro virus; test: Antiviral activity against Punta Toro virus infected in african green monkey Vero cells assessed as reduction in virus-induced cytopathogenicity after 3 days; assay type: functional, organism-based; details: 72 h
[17] = system: Coxsackievirus B4; test: Antiviral activity against Coxsackievirus B4 infected in human HeLa cells assessed as reduction in virus-induced cytopathogenicity after 3 days; assay type: functional, organism-based; details: Enterovirus B, 72 h
[18] = system: Mammalian orthoreovirus 1; test: Antiviral activity against Reovirus 1 infected in african green monkey Vero cells assessed as reduction in virus-induced cytopathogenicity after 3 days; assay type: functional, organism-based; details: Mammalian orthoreovirus 1, Vero, 72 h
[19] = system: Human alphaherpesvirus 2; test: Antiviral activity against HSV2 G infected in human HEL cells assessed as reduction in virus-induced cytopathogenicity after 3 days; assay type: functional, organism-based; details: Human alphaherpesvirus 2, strain G, 72 h
[20] = system: Staphylococcus aureus; test: Antimicrobial activity against Staphylococcus aureus after 24 hrs by tube dilution method; assay type: functional; summary of the method: as §2

SMILES | MCC [1] | MCC [2] | EC50 [3] | MFC [4] | MIC [4] | MCC [5] | MBC [6] | MIC [6] | EC50 [7] | MBC [8] | MIC [8] | EC50 [9] | EC50 [10] | EC50 [11] | EC50 [12] | EC50 [13] | MFC [14] | MIC [14] | EC50 [15] | EC50 [16] | also measured
O=C(c1ccccc1Br)n1ccnc1-c1ccc([N+](=O)[O-])cc1 | > 100 µg/mL | > 100 µg/mL | > 100 µg/mL | 134 µM (≈ 49.9 µg/mL) | 16 µM (≈ 5.95 µg/mL) | > 100 µg/mL | 33 µM (≈ 12.3 µg/mL) | 4 µM (≈ 1.49 µg/mL) | > 100 µg/mL | 33 µM (≈ 12.3 µg/mL) | 4 µM (≈ 1.49 µg/mL) | > 100 µg/mL | > 100 µg/mL | > 100 µg/mL | > 100 µg/mL | > 100 µg/mL | 67 µM (≈ 24.9 µg/mL) | 4 µM (≈ 1.49 µg/mL) | > 100 µg/mL | > 100 µg/mL | EC50 [17]: > 100 µg/mL; EC50 [18]: > 100 µg/mL; EC50 [19]: > 100 µg/mL; MBC [20]: 16 µM (≈ 5.95 µg/mL); MIC [20]: 2 µM (≈ 0.744 µg/mL)
O=C(O)c1ccccc1-c1nccn1C(=O)c1ccc([N+](=O)[O-])cc1 | > 100 µg/mL | > 100 µg/mL | > 100 µg/mL | 256 µM (≈ 86.3 µg/mL) | 18 µM (≈ 6.07 µg/mL) | > 100 µg/mL | 18 µM (≈ 6.07 µg/mL) | 2 µM (≈ 0.675 µg/mL) | > 100 µg/mL | 18 µM (≈ 6.07 µg/mL) | 2 µM (≈ 0.675 µg/mL) | > 100 µg/mL | > 100 µg/mL | > 100 µg/mL | > 100 µg/mL | > 100 µg/mL | 148 µM (≈ 49.9 µg/mL) | 9 µM (≈ 3.04 µg/mL) | > 100 µg/mL | > 100 µg/mL | EC50 [17]: > 100 µg/mL; EC50 [18]: > 100 µg/mL; EC50 [19]: > 100 µg/mL; MBC [20]: 18 µM (≈ 6.07 µg/mL); MIC [20]: 2 µM (≈ 0.675 µg/mL)
O=C(c1ccc([N+](=O)[O-])cc1)n1ccnc1-c1cccc(Cl)c1 | > 100 µg/mL | > 100 µg/mL | > 100 µg/mL | 304 µM (≈ 99.6 µg/mL) | 38 µM (≈ 12.5 µg/mL) | > 100 µg/mL | 305 µM (≈ 100 µg/mL) | 38 µM (≈ 12.5 µg/mL) | > 100 µg/mL | 305 µM (≈ 100 µg/mL) | 38 µM (≈ 12.5 µg/mL) | > 100 µg/mL | > 100 µg/mL | > 100 µg/mL | > 100 µg/mL | > 100 µg/mL | 152 µM (≈ 49.8 µg/mL) | 19 µM (≈ 6.23 µg/mL) | > 100 µg/mL | > 100 µg/mL | EC50 [17]: > 100 µg/mL; EC50 [18]: > 100 µg/mL; EC50 [19]: > 100 µg/mL; MBC [20]: 305 µM (≈ 100 µg/mL); MIC [20]: 38 µM (≈ 12.5 µg/mL)
COc1ccc(-c2nccn2C(=O)c2ccccc2Br)cc1 | > 100 µg/mL | > 100 µg/mL | > 100 µg/mL | 134 µM (≈ 47.9 µg/mL) | 16 µM (≈ 5.72 µg/mL) | > 100 µg/mL | 628 µM (≈ 224 µg/mL) | 16 µM (≈ 5.72 µg/mL) | > 100 µg/mL | 628 µM (≈ 224 µg/mL) | 33 µM (≈ 11.8 µg/mL) | > 100 µg/mL | > 100 µg/mL | > 100 µg/mL | > 100 µg/mL | > 100 µg/mL | 134 µM (≈ 47.9 µg/mL) | 16 µM (≈ 5.72 µg/mL) | > 100 µg/mL | > 100 µg/mL | EC50 [17]: > 100 µg/mL; EC50 [18]: > 100 µg/mL; EC50 [19]: > 100 µg/mL; MBC [20]: 134 µM (≈ 47.9 µg/mL); MIC [20]: 16 µM (≈ 5.72 µg/mL)
O=C(c1ccc([N+](=O)[O-])cc1)n1ccnc1-c1ccc([N+](=O)[O-])cc1 | 100 µg/mL | > 100 µg/mL | 59 µg/mL (≈ 174 µM) | 147 µM (≈ 49.7 µg/mL) | 18 µM (≈ 6.09 µg/mL) | > 100 µg/mL | 295 µM (≈ 99.8 µg/mL) | 36 µM (≈ 12.2 µg/mL) | > 100 µg/mL | 295 µM (≈ 99.8 µg/mL) | 73 µM (≈ 24.7 µg/mL) | > 100 µg/mL | > 20 µg/mL | > 100 µg/mL | 45 µg/mL (≈ 133 µM) | > 100 µg/mL | 147 µM (≈ 49.7 µg/mL) | 18 µM (≈ 6.09 µg/mL) | > 20 µg/mL | > 100 µg/mL | EC50 [17]: > 20 µg/mL; EC50 [18]: > 100 µg/mL; EC50 [19]: 50 µg/mL (≈ 148 µM); MBC [20]: 295 µM (≈ 99.8 µg/mL); MIC [20]: 73 µM (≈ 24.7 µg/mL)
O=C(c1ccccc1Br)n1ccnc1-c1cccc([N+](=O)[O-])c1 | > 100 µg/mL | > 100 µg/mL | > 100 µg/mL | 268 µM (≈ 99.7 µg/mL) | 16 µM (≈ 5.95 µg/mL) | > 100 µg/mL | 268 µM (≈ 99.7 µg/mL) | 33 µM (≈ 12.3 µg/mL) | > 100 µg/mL | 16 µM (≈ 5.95 µg/mL) | 2 µM (≈ 0.744 µg/mL) | > 100 µg/mL | > 100 µg/mL | > 100 µg/mL | > 100 µg/mL | > 100 µg/mL | 67 µM (≈ 24.9 µg/mL) | 16 µM (≈ 5.95 µg/mL) | > 100 µg/mL | > 100 µg/mL | EC50 [17]: > 100 µg/mL; EC50 [18]: > 100 µg/mL; EC50 [19]: > 100 µg/mL; MBC [20]: 33 µM (≈ 12.3 µg/mL); MIC [20]: 4 µM (≈ 1.49 µg/mL)
O=C(c1ccccc1Br)n1ccnc1-c1ccccc1[N+](=O)[O-] | > 100 µg/mL | > 100 µg/mL | > 100 µg/mL | 268 µM (≈ 99.7 µg/mL) | 33 µM (≈ 12.3 µg/mL) | > 100 µg/mL | 268 µM (≈ 99.7 µg/mL) | 2 µM (≈ 0.744 µg/mL) | > 100 µg/mL | 268 µM (≈ 99.7 µg/mL) | 33 µM (≈ 12.3 µg/mL) | > 100 µg/mL | > 100 µg/mL | > 100 µg/mL | > 100 µg/mL | > 100 µg/mL | 67 µM (≈ 24.9 µg/mL) | 4 µM (≈ 1.49 µg/mL) | > 100 µg/mL | > 100 µg/mL | EC50 [17]: > 100 µg/mL; EC50 [18]: > 100 µg/mL; EC50 [19]: > 100 µg/mL; MBC [20]: 268 µM (≈ 99.7 µg/mL); MIC [20]: 2 µM (≈ 0.744 µg/mL)
O=C(c1ccc([N+](=O)[O-])cc1)n1ccnc1-c1ccccc1Cl | > 100 µg/mL | > 100 µg/mL | > 100 µg/mL | 152 µM (≈ 49.8 µg/mL) | 38 µM (≈ 12.5 µg/mL) | > 100 µg/mL | 19 µM (≈ 6.23 µg/mL) | 2 µM (≈ 0.655 µg/mL) | > 100 µg/mL | 19 µM (≈ 6.23 µg/mL) | 2 µM (≈ 0.655 µg/mL) | > 100 µg/mL | > 100 µg/mL | > 100 µg/mL | > 100 µg/mL | > 100 µg/mL | 76 µM (≈ 24.9 µg/mL) | 9 µM (≈ 2.95 µg/mL) | > 100 µg/mL | > 100 µg/mL | EC50 [17]: > 100 µg/mL; EC50 [18]: > 100 µg/mL; EC50 [19]: > 100 µg/mL; MBC [20]: 19 µM (≈ 6.23 µg/mL); MIC [20]: 2 µM (≈ 0.655 µg/mL)

Reference: ChEMBL document CHEMBL1158343, “Synthesis, antimicrobial and antiviral evaluation of substituted imidazole derivatives” (Eur J Med Chem, 2009)
